Laboratory results: ChEMBL document CHEMBL1949556, “Design and synthesis of boronic acid inhibitors of endothelial lipase” (Bioorg Med Chem Lett, 2012)

Assays:
Endothelial lipase [1] = biological target: T1, Endothelial lipase (Homo sapiens, UniProt Q9Y5X9); experiment: Inhibition of human endothelial lipase expressed using recombinant adenovirus using glycerol-tri[9,10(n)-3H]oleate after 1 hr by vesicle assay
T1 sequence (Q9Y5X9 whole entry): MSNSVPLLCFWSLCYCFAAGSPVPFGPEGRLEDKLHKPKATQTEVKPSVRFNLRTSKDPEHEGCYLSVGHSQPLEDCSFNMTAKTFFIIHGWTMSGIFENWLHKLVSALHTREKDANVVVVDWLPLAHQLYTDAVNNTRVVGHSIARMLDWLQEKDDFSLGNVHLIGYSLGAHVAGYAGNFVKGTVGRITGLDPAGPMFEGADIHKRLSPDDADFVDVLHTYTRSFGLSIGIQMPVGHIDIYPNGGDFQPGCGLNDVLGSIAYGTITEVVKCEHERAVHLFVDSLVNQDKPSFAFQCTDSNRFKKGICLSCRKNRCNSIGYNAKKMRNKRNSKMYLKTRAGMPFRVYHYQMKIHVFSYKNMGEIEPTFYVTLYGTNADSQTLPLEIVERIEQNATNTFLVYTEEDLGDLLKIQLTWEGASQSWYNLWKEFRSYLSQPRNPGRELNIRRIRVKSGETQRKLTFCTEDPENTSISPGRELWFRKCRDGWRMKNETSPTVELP
Outline: (§1)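 Vesicle (interfacial catalysis) substrate system; IC50 taken as mean of two independent experiments, each run in duplicate.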

Lipoprotein lipase [2] = biological target: T2, Lipoprotein lipase (Homo sapiens, UniProt P06858); experiment: Inhibition of human lipoprotein lipase expressed using recombinant adenovirus using glycerol-tri[9,10(n)-3H]oleate after 1 hr by vesicle assay; outline: as §1
T2 sequence (P06858 whole entry): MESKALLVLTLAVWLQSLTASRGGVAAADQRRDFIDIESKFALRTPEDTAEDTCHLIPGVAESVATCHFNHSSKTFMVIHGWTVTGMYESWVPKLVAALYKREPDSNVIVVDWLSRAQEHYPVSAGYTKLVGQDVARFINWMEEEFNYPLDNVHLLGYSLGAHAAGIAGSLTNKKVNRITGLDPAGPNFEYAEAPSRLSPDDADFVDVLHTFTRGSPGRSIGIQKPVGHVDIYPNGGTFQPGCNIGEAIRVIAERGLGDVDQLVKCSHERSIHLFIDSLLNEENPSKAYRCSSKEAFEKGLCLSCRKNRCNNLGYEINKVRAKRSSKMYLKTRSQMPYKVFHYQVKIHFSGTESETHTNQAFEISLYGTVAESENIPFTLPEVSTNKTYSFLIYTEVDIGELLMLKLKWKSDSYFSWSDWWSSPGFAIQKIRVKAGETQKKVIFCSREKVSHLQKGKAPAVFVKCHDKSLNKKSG

Endothelial lipase [3] = biological target: T1, Endothelial lipase; experiment: Inhibition of human endothelial lipase overexpressed in HUVEC cells using bis-BD-PC and mono-BD-TG as substrate incubated for 10 mins prior to substrate addition by micelle assay; type: cell-based
Outline: (§2)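 Detergent micelle system, which removes interfacial catalysis and gives direct access to the active site; IC50 taken as mean of two independent experiments, each run in duplicate.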

Lipoprotein lipase [4] = biological target: T2, Lipoprotein lipase; experiment: Inhibition of human lipoprotein lipase expressed in HEK293 cells using bis-BD-PC and mono-BD-TG as substrate incubated for 10 mins prior to substrate addition by micelle assay; outline: as §2
Homo sapiens [5] = organism: Homo sapiens; experiment: Selectivity ratio of IC50 for human lipoprotein lipase by micelle assay to IC50 for human endothelial lipase by micelle assay
Outline: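 Ratio of lipoprotein lipase IC50 to endothelial lipase IC50, both from micelle assays; unitless.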

[6] = biological target: T3, Endothelial lipase (Homo sapiens) (UniProt Q9Y5X9); experiment: Inhibition of human endothelial lipase expressed using recombinant adenovirus using glycerol-tri[9,10(n)-3H]oleate at 50 uM after 1 hr by vesicle assay
T3 sequence (whole entry): T1 sequence (Q9Y5X9 whole entry)
Outline: (§3)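 Vesicle-based substrate system with the test agent at a single 50 μM concentration; percent inhibition of lipase activity reported.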

[7] = biological target: T4, Lipoprotein lipase (Homo sapiens) (UniProt P06858); experiment: Inhibition of human lipoprotein lipase expressed using recombinant adenovirus using glycerol-tri[9,10(n)-3H]oleate at 50 uM after 1 hr by vesicle assay; outline: as §3
T4 sequence (whole entry): T2 sequence (P06858 whole entry)

Homo sapiens [8] = organism: Homo sapiens; experiment: Selectivity ratio of IC50 for human lipoprotein lipase to IC50 for human endothelial lipase by vesicle assay
Outline: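 Ratio of lipoprotein lipase IC50 to endothelial lipase IC50, both from vesicle assays; unitless.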

SMILES	IC50 (Endothelial lipase [1]) [µM]	IC50 (Lipoprotein lipase [2]) [µM]	IC50 (Endothelial lipase [3]) [µM]	IC50 (Lipoprotein lipase [4]) [µM]	Ratio IC50 (Homo sapiens [5])	inhibition [6] [%]	inhibition [7] [%]	Ratio IC50 (Homo sapiens [8])
CCCCCCCCCCCc1ccc(B2OC(C)(C)C(C)(C)O2)cc1	4.5	> 50	1.4	15	11	–	–	–
CCCCCCCCCCCCCCCC#N	–	–	–	–	–	4	14	–
CCCc1ccc(B2OC(C)(C)C(C)(C)O2)cc1	5	25	6	25	4.1	–	–	5
CCCCCCCCCc1ccccc1B(O)O	50	> 50	11	> 500	> 50	–	–	–
CCCCCc1ccc(B2OC(C)(C)C(C)(C)O2)cc1	2.6	50	1.1	21	19	–	–	19
CC1(C)OB(c2ccc(-c3ccsc3)cc2)OC1(C)C	1.3	13	3.1	36	12	–	–	10
Cc1ccc(B(O)O)cc1 [TOLYL BORONIC ACID]	–	9	22	25	1.1	–	–	0.5
CCCCCCCCCCCCCCCC(=O)C=[N+]=[N-]	–	–	–	–	–	–	20	–
CC1(C)OB(c2ccc(-c3ccoc3)cc2)OC1(C)C	2.8	15	2.9	33	11	–	–	5.4
CCCCCCCCCCCCCCCC(=O)CCl	–	–	–	–	–	10	-10	–
CCCCCCCCCc1ccc(B2OC(C)(C)C(C)(C)O2)cc1	2.5	50	1	15	15	–	–	20
CCCCCCCCCc1cccc(B(O)O)c1	2.8	> 50	5	95	19	–	–	> 20
CCCCCCCc1ccc(B(O)O)cc1	1.7	30	0.32	9	28	–	–	18
CCCCCc1ccc(B(O)O)cc1	1	15	0.47	3.8	8	–	–	15
CCCCCCCc1ccc(B2OC(C)(C)C(C)(C)O2)cc1	3.5	55	1.1	19	17	–	–	16
CCCCCc1cccc(B2OC(C)(C)C(C)(C)O2)c1	4.2	45	35	100	2.8	–	–	11
CC1(C)OB(c2ccc(-c3ccc(F)cc3)cc2)OC1(C)C	1.6	55	1.1	33	30	–	–	34
CCCCCCCCCCCCCCCC(=O)C(F)(F)F	–	–	–	–	–	56	14	–
CC1(C)OB(c2ccc(-c3cccs3)cc2)OC1(C)C	1.9	7	1.6	40	25	–	–	3.7
CC1(C)OB(c2ccc(-c3ccccc3)cc2)OC1(C)C	1	4.4	1	12	12	–	–	4.4
CC1(C)OB(c2ccc(-c3ccc4ccccc4c3)cc2)OC1(C)C	2	22	1.7	15	8.8	–	–	11
CCCCCCCCCCCCCCCB(O)O	–	–	–	–	–	90	63	–
CCCCCCCCCc1ccc(B(O)O)cc1	1	42	0.1	1.4	14	–	–	42
CCc1ccc(B(O)O)cc1	–	9	19	20	1	–	–	0.3
CCCCCc1cccc(B(O)O)c1	12.8	50	22	85	3.8	–	–	4
CCCc1ccc(B(O)O)cc1	2	8	4	12.5	3.1	–	–	4
CC1(C)OB(c2ccc(-c3ccco3)cc2)OC1(C)C	1.9	9.6	1.3	35	27	–	–	5
CCCCCCCCCCCc1ccc(B(O)O)cc1	2	50	0.2	1.5	7.5	–	–	25
CCCCCCCCCCCCCCCC=O	–	–	–	–	–	7	-1	–
